Legend:
Assay type in all cases: functional
Conditions in all cases: route oral
Rattus norvegicus [1] = experiment: Compound was tested for the inhibition of rat reversed passive Arthus pleurisy after peroral administration of 10 mg/kg dose at 0.44 mL of exudate volume with 0.55 mL of control (injected intrapleurally)
Method in brief: (§1)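 Male Wistar rats (about 250 g) were given compound orally before the antiserum. Under ether anesthesia, 0.2 mL rabbit anti-egg albumin antiserum was injected intrapleurally. After 30 min, egg albumin (15 mg/100 g body weight in 0.1 mL saline) was given iv. Rats were killed 4.5 h later and the thoracic cavity was rinsed with 5 mL saline. Exudate volume and infiltrated cell number were measured, with inhibition % versus controls as mean ± SEM.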

Rattus norvegicus [2] = experiment: Compound was tested for the inhibition of rat reversed passive Arthus pleurisy after peroral administration of 10 mg/kg dose at 3.2*10e6 no of cells with 2.77*10e6 cells of control; method in brief: as §1
Rattus norvegicus [3] = experiment: Compound was tested for the inhibition of rat reversed passive Arthus pleurisy after peroral administration of 3 mg/kg dose at 0.59 mL of exudate volume with 0.55 mL of control (injected intrapleurally)
Method in brief: (§2)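 Male Wistar rats (about 250 g) under ether received 0.2 mL rabbit anti-egg-albumin antiserum intrapleurally. Thirty min later they got 15 mg EA/100 g body weight in 0.1 mL saline iv. Compounds were given orally beforehand. Rats were killed 4.5 h after induction and the thoracic cavity rinsed with 5 mL saline. Exudate volume and infiltrated cell count were read as mean ± SE. % inhibition is versus control.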

Rattus norvegicus [4] = experiment: Compound was tested for the inhibition of rat reversed passive Arthus pleurisy after peroral administration of 3 mg/kg dose at 4.01*10e6 no of cells with 2.77*10e6 cells of control; method in brief: as §2
Rattus norvegicus [5] = experiment: Compound was tested for the inhibition of rat reversed passive Arthus pleurisy after peroral administration of 100 mg/kg dose at 3.22*10e6 no of cells with 3.86*10e6 cells of control; method in brief: as §1
Rattus norvegicus [6] = experiment: Compound was tested for the inhibition of rat reversed passive Arthus pleurisy after peroral administration of 100 mg/kg dose at 0.82 mL of exudate volume with 0.86 mL of control (injected intrapleurally); method in brief: as §1
Rattus norvegicus [7] = experiment: Inhibition of Zymosan-induced rat's paw edema(ZPE) after peroral administration of 100 mg/kg dose.
Method in brief: (§3)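 Male Wistar rats (about 150 g) were dosed orally with compound suspended in 5% arabic gum, 1 h before a subplantar hind-paw injection of 0.1 mL saline. The irritant was 1% zymosan for 33 or 1% λ-carrageenin for 34. Paw volume was measured by plethysmograph before dosing and at 4 h (zymosan) or 3 h (carrageenin). Swelling is relative to initial volume, as mean ± SEM. % inhibition is versus the control group's mean swelling.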

Rattus norvegicus [8] = experiment: Antiinflammatory activity on Carrageenan rat's paw edema(CPE) after peroral administration of 100 mg/kg dose with control swelling of 90.0%
Rattus norvegicus [9] = experiment: Antiinflammatory activity on Zymosan-induced rat's paw edema(ZPE) after peroral administration of 100 mg/kg dose with control swelling of 85.5%
Method in brief: (§4)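 Male Wistar rats weighing about 150 g were dosed orally with compound suspended in 5% arabic gum. 1 h later, 1% zymosan in 0.1 mL saline was injected subplantarly into the hind paw. Paw volume was measured by plethysmograph before dosing and 4 h after zymosan, with edema as the volume difference. Inhibition % was derived from mean swelling versus the control group.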

Rattus norvegicus [10] = experiment: Inhibition of carrageenan-induced rat's paw edema (CPE) after peroral administration of 100 mg/kg dose.; method in brief: as §3
Rattus norvegicus [11] = experiment: Compound was tested for the inhibition of rat reversed passive Arthus pleurisy after peroral administration of 100 mg/kg dose at 3.77*10e6 no of cells with 3.86*10e6 cells of control; method in brief: as §2
Rattus norvegicus [12] = experiment: Compound was tested for the inhibition of rat reversed passive Arthus pleurisy after peroral administration of 100 mg/kg dose at 0.64 mL of exudate volume with 0.79 mL of control (injected intrapleurally); method in brief: as §1
Rattus norvegicus [13] = experiment: Antiinflammatory activity on Carrageenan rat's paw edema(CPE) after peroral administration of 100 mg/kg dose with control swelling of 63.7%
Rattus norvegicus [14] = experiment: Antiinflammatory activity on Zymosan-induced rat's paw edema(ZPE) after peroral administration of 100 mg/kg dose with control swelling of 69.5%; method in brief: as §4
Rattus norvegicus [15] = experiment: Compound was tested for the inhibition of rat reversed passive Arthus pleurisy after peroral administration of 100 mg/kg dose at 3.37*10e6 no of cells with 3.62*10e6 cells of control; method in brief: as §2
Rattus norvegicus [16] = experiment: Compound was tested for the inhibition of rat reversed passive Arthus pleurisy after peroral administration of 100 mg/kg dose at 0.61 mL of exudate volume with 0.54 mL of control (injected intrapleurally); method in brief: as §1
Rattus norvegicus [17] = experiment: Antiinflammatory activity on Carrageenan rat's paw edema(CPE) after peroral administration of 100 mg/kg dose with control swelling of 68.1%
Rattus norvegicus [18] = experiment: Antiinflammatory activity on Zymosan-induced rat's paw edema(ZPE) after peroral administration of 100 mg/kg dose with control swelling of 62.0%; method in brief: as §4
Rattus norvegicus [19] = experiment: Compound was tested for the inhibition of rat reversed passive Arthus pleurisy after peroral administration of 100 mg/kg dose at 3.82*10e6 no of cells with 3.62*10e6 cells of control; method in brief: as §2
Rattus norvegicus [20] = experiment: Compound was tested for the inhibition of rat reversed passive Arthus pleurisy after peroral administration of 100 mg/kg dose at 0.72 mL of exudate volume with 0.54 mL of control (injected intrapleurally); method in brief: as §1
Rattus norvegicus [21] = experiment: Antiinflammatory activity on Carrageenan rat's paw edema(CPE) after peroral administration of 100 mg/kg dose with control swelling of 64.2%
Rattus norvegicus [22] = experiment: Antiinflammatory activity on Zymosan-induced rat's paw edema(ZPE) after peroral administration of 100 mg/kg dose with control swelling of 71.7%; method in brief: as §4
Rattus norvegicus [23] = experiment: Compound was tested for the inhibition of rat reversed passive Arthus pleurisy after peroral administration of 100 mg/kg dose at 5.76*10e6 no of cells with 7.4*10e6 cells of control; method in brief: as §2
Rattus norvegicus [24] = experiment: Antiinflammatory activity on Carrageenan rat's paw edema(CPE) after peroral administration of 100 mg/kg dose with control swelling of 73.7%
Rattus norvegicus [25] = experiment: Antiinflammatory activity on Zymosan-induced rat's paw edema(ZPE) after peroral administration of 100 mg/kg dose with control swelling of 61.0%; method in brief: as §4
Rattus norvegicus [26] = experiment: Compound was tested for the inhibition of rat reversed passive Arthus pleurisy after peroral administration of 100 mg/kg dose at 0.66 mL of exudate volume with 0.82 mL of control (injected intrapleurally); method in brief: as §1
Rattus norvegicus [27] = experiment: Compound was tested for the inhibition of rat reversed passive Arthus pleurisy after peroral administration of 100 mg/kg dose at 1.19*10e6 no of cells with 7.4*10e6 cells of control; method in brief: as §1
Rattus norvegicus [28] = experiment: Compound was tested for the inhibition of rat reversed passive Arthus pleurisy after peroral administration of 100 mg/kg dose at 0.28 mL of exudate volume with 0.82 mL of control (injected intrapleurally); method in brief: as §1
Rattus norvegicus [29] = experiment: Antiinflammatory activity on Carrageenan rat's paw edema(CPE) after peroral administration of 100 mg/kg dose with control swelling of 71.9%
Rattus norvegicus [30] = experiment: Antiinflammatory activity on Zymosan-induced rat's paw edema(ZPE) after peroral administration of 100 mg/kg dose with control swelling of 72.9%; method in brief: as §4
Rattus norvegicus [31] = experiment: Compound was tested for the inhibition of rat reversed passive Arthus pleurisy after peroral administration of 100 mg/kg dose at 0.65 mL of exudate volume with 0.86 mL of control (injected intrapleurally); method in brief: as §1
Rattus norvegicus [32] = experiment: Compound was tested for the inhibition of rat reversed passive Arthus pleurisy after peroral administration of 100 mg/kg dose at 3.02*10e6 no of cells with 3.86*10e6 cells of control; method in brief: as §1
Rattus norvegicus [33] = experiment: Compound was tested for the inhibition of rat reversed passive Arthus pleurisy after peroral administration of 100 mg/kg dose at 3.36*10e6 no of cells with 3.86*10e6 cells of control; method in brief: as §1
Rattus norvegicus [34] = experiment: Compound was tested for the inhibition of rat reversed passive Arthus pleurisy after peroral administration of 100 mg/kg dose at 0.66 mL of exudate volume with 0.79 mL of control (injected intrapleurally); method in brief: as §1
Rattus norvegicus [35] = experiment: Compound was tested for the inhibition of rat reversed passive Arthus pleurisy after peroral administration of 100 mg/kg dose at 3.02*10e6 no of cells with 3.37*10e cells of control; method in brief: as §1
Rattus norvegicus [36] = experiment: Compound was tested for the inhibition of rat reversed passive Arthus pleurisy after peroral administration of 100 mg/kg dose at 0.43 mL of exudate volume with 0.46 mL of control (injected intrapleurally); method in brief: as §1
Rattus norvegicus [37] = experiment: Antiinflammatory activity on Carrageenan rat's paw edema(CPE) after peroral administration of 100 mg/kg dose with control swelling of 65.6%

SMILES: COc1ccc2c(c1)c(CC(=O)O)c(C)n2C(=O)c1ccc(Cl)cc1 [INDOMETHACIN]
- inhibition in vivo at 10 mg/kg (Rattus norvegicus [1]): 23.9%
- inhibition in vivo at 10 mg/kg (Rattus norvegicus [2]): -20.9%
- inhibition in vivo at 3 mg/kg (Rattus norvegicus [3]): -8.7%
- inhibition in vivo at 3 mg/kg (Rattus norvegicus [4]): -60.2%

SMILES: O=C(Nc1cccc(Cl)c1)c1c(O)c2cccnc2n(-c2ccccc2)c1=O
- inhibition in vivo at 100 mg/kg (Rattus norvegicus [5]): 21.7%
- inhibition in vivo at 100 mg/kg (Rattus norvegicus [6]): 5.2%
- inhibition in vivo at 100 mg/kg (Rattus norvegicus [7]): 7.6%
- Swelling (Rattus norvegicus [8]): 77.9%
- Swelling (Rattus norvegicus [9]): 79%
- inhibition in vivo at 100 mg/kg (Rattus norvegicus [10]): 13.4%

SMILES: O=C(Nc1nccs1)c1c(O)c2cccnc2n(-c2ccccc2)c1=O
- inhibition in vivo at 100 mg/kg (Rattus norvegicus [11]): 15.4%
- inhibition in vivo at 100 mg/kg (Rattus norvegicus [12]): 18.1%
- inhibition in vivo at 100 mg/kg (Rattus norvegicus [7]): 4.6%
- Swelling (Rattus norvegicus [13]): 69.9%
- Swelling (Rattus norvegicus [14]): 66.3%
- inhibition in vivo at 100 mg/kg (Rattus norvegicus [10]): 2.5%

SMILES: O=C(NCc1ccccc1)c1c(O)c2cccnc2n(-c2ccccc2)c1=O
- inhibition in vivo at 100 mg/kg (Rattus norvegicus [15]): 9.6%
- inhibition in vivo at 100 mg/kg (Rattus norvegicus [16]): -14.3%
- inhibition in vivo at 100 mg/kg (Rattus norvegicus [7]): 1.6%
- Swelling (Rattus norvegicus [17]): 60.4%
- Swelling (Rattus norvegicus [18]): 60.3%
- inhibition in vivo at 100 mg/kg (Rattus norvegicus [10]): 11.3%

SMILES: CCCCNC(=O)c1c(O)c2cccnc2n(-c2ccccc2)c1=O
- inhibition in vivo at 100 mg/kg (Rattus norvegicus [19]): 7.7%
- inhibition in vivo at 100 mg/kg (Rattus norvegicus [7]): 12.8%
- inhibition in vivo at 100 mg/kg (Rattus norvegicus [20]): -36.7%
- Swelling (Rattus norvegicus [21]): 51.1%
- Swelling (Rattus norvegicus [22]): 62.5%
- inhibition in vivo at 100 mg/kg (Rattus norvegicus [10]): 20.4%

SMILES: COc1ccc(NC(=O)c2c(O)c3cccnc3n(-c3ccccc3)c2=O)cn1
- inhibition in vivo at 100 mg/kg (Rattus norvegicus [7]): 13.1%
- inhibition in vivo at 100 mg/kg (Rattus norvegicus [23]): 22.2%
- Swelling (Rattus norvegicus [24]): 72.3%
- Swelling (Rattus norvegicus [25]): 53%
- inhibition in vivo at 100 mg/kg (Rattus norvegicus [26]): 19.5%
- inhibition in vivo at 100 mg/kg (Rattus norvegicus [10]): -10.2%

SMILES: Cc1cnccc1NC(=O)c1c(O)c2cccnc2n(-c2ccccc2)c1=O
- inhibition in vivo at 100 mg/kg (Rattus norvegicus [7]): 26.9%
- inhibition in vivo at 100 mg/kg (Rattus norvegicus [27]): 83.9%
- inhibition in vivo at 100 mg/kg (Rattus norvegicus [28]): 65.9%
- Swelling (Rattus norvegicus [29]): 64.6%
- Swelling (Rattus norvegicus [30]): 53.3%
- inhibition in vivo at 100 mg/kg (Rattus norvegicus [10]): 8.8%

SMILES: Cc1cccc(NC(=O)c2c(O)c3cccnc3n(-c3ccccc3)c2=O)c1
- inhibition in vivo at 100 mg/kg (Rattus norvegicus [7]): 14.2%
- inhibition in vivo at 100 mg/kg (Rattus norvegicus [31]): 27.3%
- Swelling (Rattus norvegicus [21]): 61.3%
- Swelling (Rattus norvegicus [22]): 61.5%
- inhibition in vivo at 100 mg/kg (Rattus norvegicus [10]): 4.5%
- inhibition in vivo at 100 mg/kg (Rattus norvegicus [32]): 28.5%

SMILES: O=C(Nc1cccc([N+](=O)[O-])c1)c1c(O)c2cccnc2n(-c2ccccc2)c1=O
- inhibition in vivo at 100 mg/kg (Rattus norvegicus [33]): 15.4%
- inhibition in vivo at 100 mg/kg (Rattus norvegicus [7]): 5.7%
- Swelling (Rattus norvegicus [8]): 83.6%
- Swelling (Rattus norvegicus [9]): 80.6%
- inhibition in vivo at 100 mg/kg (Rattus norvegicus [34]): 19.1%
- inhibition in vivo at 100 mg/kg (Rattus norvegicus [10]): 7.4%

SMILES: O=C(NN1CCOCC1)c1c(O)c2cccnc2n(-c2ccccc2)c1=O
- inhibition in vivo at 100 mg/kg (Rattus norvegicus [35]): 10.4%
- inhibition in vivo at 100 mg/kg (Rattus norvegicus [36]): 14.6%
- inhibition in vivo at 100 mg/kg (Rattus norvegicus [7]): -8.5%
- Swelling (Rattus norvegicus [37]): 82.8%
- Swelling (Rattus norvegicus [25]): 66.2%
- inhibition in vivo at 100 mg/kg (Rattus norvegicus [10]): -26.2%

From ChEMBL document CHEMBL1126267, “A novel synthesis and potent antiinflammatory activity of 4-hydroxy-2(1H)-oxo-1-phenyl-1,8-naphthyridine-3-carboxamides” (1992)
